Measurements from ChEMBL document CHEMBL5715960, “Epigenetic Co-Deregulation of EZH2/TET1 is a Senescence-Countering, Actionable Vulnerability in Triple-Negative Breast Cancer” (Theranostics, 2019).
Active and inactive are the calls of the source.

Assays:
MDA-MB-436 [1] = experiment: Antiproliferative activity against human MDA-MB-436 cells at 0.5 to 2 uM for 2 days by Guava viacount assay; assay type: functional, cell-based; conditions: dose 0.5-2 µM, time 2.0 day
Summary of the method: (§1)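 Cells plated at 2 × 10^4 (24-well) or 1 × 10^5 (12-well), exposed to a range of GSK343 concentrations for 2 days against DMSO solvent control; cell number and viability read by Guava ViaCount flow cytometry, relative to DMSO. Triplicate; mean ± SD.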

MCF7 [2] = experiment: Antiproliferative activity in human MCF7 cells assessed as increase in SA-beta-gal positive cells at 2 uM for 5 days by SA-beta-gal staining analysis; assay type: toxicity, cell-based; conditions: mcf7, 120 h, time 5 day
Summary of the method: (§2)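 GSK343 2 µM or DMSO for 5 days, then chromogenic SA-β-gal staining and counting of positive cells. Triplicate; mean ± SD.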

MDA-MB-436 [3] = experiment: Upregulation of […] signalling in human MDA-MB-436 cells at 2 uM for 2 days by immunoblot analysis; assay type: functional, cell-based; conditions: time 2.0 day
MDA-MB-231 [4] = experiment: Antiproliferative activity in human MDA-MB-231 cells assessed as increase in C12FDG based fluorescent SA-beta-gal positive cells at 2 uM in presence of adriamycin by FACS analysis; assay type: functional, cell-based
Summary of the method: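 Cells given 0.005 µg/ml adriamycin with or without 2 µM GSK343, or DMSO; SA-β-gal activity detected with C12FDG fluorescent substrate by flow cytometry, reported as percent positive cells. Mean ± SD.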

BT-474 [5] = experiment: Upregulation of TP53 gene in human BT-474 cells at 2 uM by qRT-PCR analysis; assay type: functional, cell-based
Summary of the method: (§3)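 Relative transcript levels measured by qRT-PCR in cells treated with 2 µM inhibitor, normalised to DMSO-treated control cells. Triplicate experiments unless stated otherwise; mean ± SD reported; unpaired two-tailed Student's t-test at p < 0.05.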

MDA-MB-231 [6] = experiment: Upregulation of TP53 gene in human MDA-MB-231 cells at 2 uM by qRT-PCR analysis; assay type: functional, cell-based; summary of the method: as §3
MDA-MB-231 [7] = experiment: Induction of cell cycle arrest in human MDA-MB-231 cells assessed as accumulation of cells at G1 phase measured at 2 uM by BrdU/PI staining based flow cytometric analysis (reference value: 51.5%); assay type: functional
MDA-MB-436 [8] = experiment: Effect on human MDA-MB-436 cells assessed as increase in TET1 transcription by qRT-PCR analysis; assay type: functional, cell-based
Summary of the method: (§4)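 qRT-PCR of TET1, TET2 and TET3 transcripts in breast cancer cells exposed to GSK343 (2 µM unless otherwise indicated), shown relative to DMSO-treated cells. Mean ± SD, triplicate unless stated.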

MDA-MB-436 [9] = experiment: Induction of cell cycle arrest in human MDA-MB-436 cells assessed as accumulation of cells at S phase measured at 2 uM by BrdU/PI staining based flow cytometric analysis (reference value: 39.5%); assay type: functional
SK-BR-3 = experiment: Antiproliferative activity in human SK-BR-3 cells assessed as increase in SA-beta-gal positive cells at 2 uM for 5 days by SA-beta-gal staining analysis; assay type: toxicity, cell-based; conditions: sk-br-3, 120 h, time 5 day; summary of the method: as §2
BT-474 [10] = experiment: Effect on human BT-474 cells assessed as increase in TET1 transcription by qRT-PCR analysis; assay type: functional, cell-based; summary of the method: as §4
MDA-MB-361 [11] = experiment: Antiproliferative activity in human MDA-MB-361 cells assessed as increase in SA-beta-gal positive cells at 2 uM for 5 days by SA-beta-gal staining analysis; assay type: toxicity, cell-based; conditions: mda-mb-361, 120 h, time 5 day; summary of the method: as §2
MDA-MB-231 [12] = experiment: Antiproliferative activity against human MDA-MB-231 cells at 0.5 to 2 uM for 2 days by Guava viacount assay; assay type: functional, cell-based; conditions: dose 0.5-2 µM, time 2.0 day; summary of the method: as §1
MCF7 [13] = experiment: Effect on human MCF7 cells assessed as increase in global 5hmc level by dot analysis; assay type: functional, cell-based
Summary of the method: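 Global 5hmC measured by dot blot on genomic DNA from cells given GSK343 or carrying EZH2 knock-down, with DMSO or scrambled shRNA as controls. DNA denatured in 0.1 M NaOH at 99 °C for 5 min, then neutralized with ammonium sulfate pH 7.0. 5 µg spotted, UV-crosslinked, probed with anti-5hmC for 1 h at room temperature, ECL detection, dot intensity quantified. Mean ± SD.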

MDA-MB-436 [14] = experiment: Downregulation of EZH2 protein expression in human MDA-MB-436 cells at 2 uM for 2 days by immunoblot analysis; assay type: functional, cell-based; conditions: time 2.0 day
MDA-MB-436 [15] = experiment: […] in human MDA-MB-436 cells xenografted in Crl:NU-Foxn1-nu/nu mouse […] administered at 5 mg/kg, ip in presence of adriamycin treated for 21 days by SA-beta-gal staining analysis; assay type: functional, organism-based; conditions: time 21.0 day
Summary of the method: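 SA-β-gal staining of xenograft tumors. Twice-weekly intraperitoneal GSK343 5 mg/kg, adriamycin 1 mg/kg, the combination, or DMSO, started at a tumor volume of about 50 mm3 and continued for 21 days.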

MDA-MB-436 [16] = experiment: Effect on human MDA-MB-436 cells assessed as apoptotic phenotype by measuring increase in BAX expression level at 2 uM in presence of adriamycin by immunoblot analysis; assay type: functional, cell-based
Summary of the method: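 Immunoblot of cell lysates after 0.05 µg/ml adriamycin alone, with 2 µM GSK343, or DMSO. α-Tubulin and total H3 used as loading controls.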

BT-474 [17] = experiment: Cytotoxicity against human BT-474 cells assessed as increase in cell death at 10 uM for 2 days by Guava viacount assay; assay type: toxicity, cell-based; conditions: bt-474, 48 h, time 2 day; summary of the method: as §1
BT-474 [18] = experiment: Antiproliferative activity in human BT-474 cells assessed as increase in SA-beta-gal positive cells at 2 uM for 5 days by SA-beta-gal staining analysis; assay type: toxicity, cell-based; conditions: bt-474, 120 h, time 5 day; summary of the method: as §2
MCF7 [19] = experiment: Upregulation of TP53 gene in human MCF7 cells at 2 uM by qRT-PCR analysis; assay type: functional, cell-based; summary of the method: as §3
MDA-MB-436 [20] = experiment: Effect on human MDA-MB-436 cells assessed as increase in TET1 protein level by qRT-PCR analysis
MDA-MB-231 [21] = experiment: Downregulation of EZH2 in human MDA-MB-231 cells at 2 uM for 2 days by immunoblot analysis; assay type: functional, cell-based; conditions: time 2.0 day
MDA-MB-436 [22] = experiment: Antitumor activity against human MDA-MB-436 cells xenografted in Crl:NU-Foxn1-nu/nu mouse assessed as reduction in tumor administered at 5 mg/kg, ip in presence of adriamycin treated for 21 days; assay type: functional, organism-based; conditions: time 21.0 day
MDA-MB-436 [23] = experiment: Upregulation of TP53 gene in human MDA-MB-436 cells at 2 uM by qRT-PCR analysis; assay type: functional, cell-based; summary of the method: as §3
MDA-MB-436 [24] = experiment: Downregulation of EZH2 transcription in human MDA-MB-436 cells at 2 uM for 2 days by immunoblot analysis; assay type: functional, cell-based; conditions: time 2.0 day
MDA-MB-361 [25] = experiment: Cytotoxicity against human MDA-MB-361 cells at 0.5 to 2 uM for 2 days by Guava viacount assay; assay type: toxicity, cell-based; conditions: mda-mb-361, 48 h, dose 0.5-2 µM, time 2 day; summary of the method: as §1
BT-474 [26] = experiment: Effect on human BT-474 cells assessed as increase in TET2 transcription by qRT-PCR analysis; assay type: functional, cell-based; summary of the method: as §4
MDA-MB-231 [27] = experiment: Cytotoxicity against human MDA-MB-231 cells assessed as killing of cells at 2 uM in presence of adriamycin; assay type: functional, cell-based
Summary of the method: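 Viability after a range of adriamycin concentrations given alone or together with 2 µM GSK343, measured by Guava ViaCount; mean ± SD.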

Measured: Activity

CCCc1cc(C)[nH]c(=O)c1CNC(=O)c1cc(-c2ccnc(N3CCN(C)CC3)c2)cc2c1cnn2C(C)C
76.8%: MDA-MB-231 [7]
15.2%: MDA-MB-436 [9]
Non-Toxic: MCF7 [2] | SK-BR-3 | MDA-MB-361 [11] | BT-474 [17] | BT-474 [18] | MDA-MB-361 [25]
inactive: BT-474 [5] | BT-474 [10] | MCF7 [13] | MCF7 [19] | BT-474 [26]
active: all other assays above
